Data taken from ChEMBL document CHEMBL1154307, “Eucalmaidins A-E, (+)-oleuropeic acid derivatives from the fresh leaves of Eucalyptus maideni” (J Nat Prod, 2009).
Activity calls are given as the source filed them. No cut-off for these calls is given here.

Legend:
Human alphaherpesvirus 1 = test: Antiviral activity against HSV1 infected in african green monkey Vero cells assessed as inhibition of virus-induced cytopathic effect after 3 days by crystal violet staining; type: functional
Method in brief: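 Vero cells grown 24 h in 24-well plates, then infected with 30 PFU HSV-1 together with serial sample dilutions in DMEM containing 2% FBS, adjusted to pH 7.2 with NaHCO3 and Hepes. Overlay medium held 1% methylcellulose. After 3 days, cells were fixed with formalin, stained with crystal violet, and plaques counted. The concentration giving 100% plaque reduction versus untreated infected control was read from graphic plots.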

[1] = Cytotoxicity against african green monkey Vero cells after 3 days by MTT assay; type: cell-based; details: chlorocebus sabaeus, read-out: MNCC
Method in brief: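 Confluent Vero monolayers were exposed in triplicate to serial sample dilutions in DMEM with 2% FBS (pH 7.2) for 3 days. MTT was then added for 4 h and the formazan dissolved in DMSO. OD was read at 540 and 630 nm against untreated control. The maximal noncytotoxic concentration was taken as the highest concentration showing no cytotoxic effect.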

SMILES	inhibition (Human alphaherpesvirus 1)	MNTC at 72 h [1]	Concentration giving 100% plaque reduction (IC100) (Human alphaherpesvirus 1)
CC(C)(O)[C@H]1CC=C(C(=O)OC[C@H]2O[C@@H](Oc3c(O)cc(C(=O)O)cc3O)[C@H](O)[C@@H](O)[C@@H]2O)CC1 [EUCALMAIDIN B]	inactive	400 µM	
O=c1c(O)c(-c2ccc(O)c(O)c2)oc2cc(O)cc(O)c12 [QUERCETIN]		< 20 µM	0.33 mM
CC1(O)CC(=O)c2c(O)cc(O[C@@H]3O[C@H](COC(=O)C4=CC[C@H](C(C)(C)O)CC4)[C@@H](O)[C@H](O)[C@H]3O)cc2O1 (stereo partly specified) [CYPELLOCARPIN B]	inactive	20 µM	
CC(C)(O)C1CC=C(C(=O)O)CC1 (racemic)	inactive	> 1090 µM	
COc1cc([C@@H]2c3cc(O)c(OC)cc3C[C@H](CO)[C@H]2CO[C@@H]2O[C@H](CO)[C@@H](O)[C@H](O)[C@H]2O)ccc1O	inactive	380 µM	
Cc1cc(=O)c2c(O)cc(O[C@@H]3O[C@H](COC(=O)C4=CC[C@H](C(C)(C)O)CC4)[C@@H](O)[C@H](O)[C@H]3O)cc2o1 [CYPELLOCARPA C]	inactive	> 380 µM	
CC(C)(O)[C@H]1CC=C(C(=O)OC[C@H]2O[C@@H](O)[C@H](O)[C@@H](O)[C@@H]2O)CC1 [EUCALMAIDIN A]	inactive	> 580 µM	
C[C@@H]1O[C@@H](Oc2c(-c3ccc(O)c(O)c3)oc3cc(O)cc(O)c3c2=O)[C@H](O)[C@H](O)[C@H]1O [QUERCITRIN]	inactive	10 µM	
COc1cc(C(=O)O)cc(OC)c1O[C@@H]1O[C@H](COC(=O)C2=CC[C@H](C(C)(C)O)CC2)[C@@H](O)[C@H](O)[C@H]1O [EUCALMAIDIN C]	inactive	380 µM	
CC(C)(O)[C@H]1CC=C(C(=O)OC[C@H]2O[C@@H](Oc3cc(C(=O)O)cc(O)c3O)[C@H](O)[C@@H](O)[C@@H]2O)CC1 [CYPELLOCARPIN A]	inactive	30 µM	
Nc1nc2c(ncn2COCCO)c(=O)[nH]1 [ACYCLOVIR]			0.0043 mM
